Bioassay records as filed in PubChem BioAssay.
HSV augment – HSV replication enhancement; 0.005% of 220,000 active; HSV replication augmentation in cells, fold increase; AID 1956; maximum fold increase; in the data active means maximum fold increase above about 1.5; tested in PC3 cells
STAT3 activator – activators of IL-6 induced STAT3 signaling; U3A cells, IL-6 STAT3-luciferase reporter, luminescence; 100% = signal with IL-6 EC80 alone; activation (% of control), % at 5.6 µM; 0.91% of 190,000 active; AID 871;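 active means activation above the screen-wide mean of compound activation plus 3 SD, cut at about 130% in these data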
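Detection: reporter luminescence signal / Assay system: STAT1-lacking human U3A cells, STAT3 luciferase reporter / Incubation: compound pre-incubation 1 h before IL-6, then 6 h stimulation at 37 °C / Control set: IL-6-only high control / Read-out: % activation relative to IL-6 control / Probe or stimulus: Interleukin-6, 33 ng/mL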
Cl transport mod – modulates chloride dependent transport by human KCC2; 2.2% of 190,000 active; B-score of Tl+ flux slope (higher = more flux/activation; lower = inhibition) at 10 µM; KCC2 cells, thallium flux FluoZin-2 fluorescence; Q9H2X9;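 active means thallium flux slope and its plate-corrected score both differing from the plate sample mean at a set confidence after two filtering rounds, in either direction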;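 further: slope of fluorescence scaled to starting intensity during 10 to 20 s after thallium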
Target sequence (Q9H2X9 whole entry, looked up): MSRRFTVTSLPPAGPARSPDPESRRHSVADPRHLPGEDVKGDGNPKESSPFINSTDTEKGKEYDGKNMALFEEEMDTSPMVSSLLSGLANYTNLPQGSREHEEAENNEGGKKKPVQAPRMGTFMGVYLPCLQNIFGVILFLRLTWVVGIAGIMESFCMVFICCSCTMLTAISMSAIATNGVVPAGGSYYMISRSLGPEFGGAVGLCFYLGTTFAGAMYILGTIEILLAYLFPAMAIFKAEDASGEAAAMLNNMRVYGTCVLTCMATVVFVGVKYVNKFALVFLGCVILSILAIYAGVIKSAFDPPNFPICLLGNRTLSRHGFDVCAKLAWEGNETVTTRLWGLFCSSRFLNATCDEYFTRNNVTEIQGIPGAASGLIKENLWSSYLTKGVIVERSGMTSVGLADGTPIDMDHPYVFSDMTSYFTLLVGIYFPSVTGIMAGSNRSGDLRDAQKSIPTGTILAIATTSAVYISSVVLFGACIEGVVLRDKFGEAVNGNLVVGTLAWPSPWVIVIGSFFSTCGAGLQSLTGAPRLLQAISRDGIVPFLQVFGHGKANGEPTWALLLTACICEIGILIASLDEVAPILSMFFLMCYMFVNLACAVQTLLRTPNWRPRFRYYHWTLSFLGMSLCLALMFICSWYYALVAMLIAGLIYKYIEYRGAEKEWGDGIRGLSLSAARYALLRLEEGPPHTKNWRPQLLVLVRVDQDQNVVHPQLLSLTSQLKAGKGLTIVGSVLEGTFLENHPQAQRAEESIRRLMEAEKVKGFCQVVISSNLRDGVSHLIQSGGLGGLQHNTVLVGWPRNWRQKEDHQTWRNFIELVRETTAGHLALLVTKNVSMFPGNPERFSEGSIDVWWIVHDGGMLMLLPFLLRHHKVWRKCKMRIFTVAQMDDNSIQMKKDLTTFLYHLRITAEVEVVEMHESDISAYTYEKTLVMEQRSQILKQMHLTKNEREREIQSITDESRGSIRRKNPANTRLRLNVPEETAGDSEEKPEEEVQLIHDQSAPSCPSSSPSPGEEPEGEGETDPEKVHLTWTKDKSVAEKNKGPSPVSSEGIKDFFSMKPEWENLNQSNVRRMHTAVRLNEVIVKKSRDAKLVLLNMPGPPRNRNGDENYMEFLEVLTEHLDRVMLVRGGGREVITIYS
STAT3 blocker – STAT3 signaling inhibition. U3A cells, IL-6 STAT3-luciferase reporter, luminescence; host cell line lacks STAT1. inhibition, % at 5.5 µM. 0.89% of 190,000 active;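 active means inhibition above the mean inhibition across all screened compounds plus 3 SD, cut at about 44% in these data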
STAT1 blocker – inhibitors of IFN-gamma induced STAT1 signaling | NIH 3T3 STAT1-luciferase reporter, luminescence | inhibition, % at 5.5 µM | 0.35% of 200,000 active | AID 920;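 active means inhibition above a set limit, the mean inhibition across all tested compounds plus 3 SD, cut at about 34% in these data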
STAT1 activator – STAT1 signaling activation. NIH 3T3 STAT1-luciferase reporter, IFN-gamma, luminescence; 100% = IFN-gamma alone, no compound. activation (% of control), % at 5.5 µM. 2.6% of 200,000 active;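 active means activation above the screen-wide mean activation plus 3 SD, cut at about 130% in these data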
Of the large screens only hits and unclear results are named; the others gave an inactive call. An excerpt weighted towards active compounds, which were near 5.5% of everything screened.

Cn1nc2c3ccccc3n(Cc3ccccc3)c2nc1=S	none (no result: STAT3 activator, STAT3 blocker, STAT1 blocker, STAT1 activator)
Cc1ccc(-c2nc(N/N=C/c3cccc([N+](=O)[O-])c3)c3ccccc3n2)cc1	none
Cc1nn(C)c(C)c1CNC(=O)Nc1ccc(Cl)cc1	STAT1 activator 129
CC(C)CNC(=S)NC(=O)c1ccc([N+](=O)[O-])cc1	Cl transport mod 20
NS(=O)(=O)c1ccc(NC(=O)COC(=O)c2cc3ccccc3cc2O)cc1	none (no result: STAT3 activator, STAT3 blocker, STAT1 blocker, STAT1 activator)
Cc1cc(C)c2nc3nc(C)c(C)cc3c(N)c2c1	STAT1 activator 143
COc1ccc2nc(N=Nc3ccc(N(C)C)cc3)sc2c1	STAT3 blocker 44, STAT1 blocker 53 (no result: HSV augment)
c1ccc(CCNc2ncnc3c2cnn3-c2ccccc2)cc1	STAT1 activator 140
Cc1ccc(-n2c(C)cc(C(=O)CSc3nncs3)c2C)cc1	STAT1 activator 129.4
CC(C)n1c(-c2ccc(C(C)(C)C)cc2)n[nH]c1=S	Cl transport mod 37
CCOc1ncccc1C(=O)NCc1ccc(OC)c(OC)c1	none
O=C(CSc1cccc2cccc(Cl)c12)NC1=NCCS1	none
N#C/C(=C\c1ccccc1)c1ccccn1	STAT1 activator 130.4
CC(C(=O)Nc1ccc(S(=O)(=O)N2CCCCC2)cc1)N1CCN(c2ccccn2)CC1 (stereo unspecified)	none
CCC(C(=O)O/N=C(\N)c1cccc(C)c1)c1ccccc1 (stereo unspecified)	none
Cc1ccc(NC(=O)Nc2ccc3c(c2)OCO3)nc1	STAT1 activator 149
O=C(Nc1ccccn1)c1cccs1	none
CCC(C)(C)c1ccc(OCCN2C(=O)NC(C)(C)C2=O)cc1	none
O=C(CCc1nc2ccccc2s1)OCc1ccccc1	none
O=C(Cc1ccccc1)NCC(=O)OCC(=O)c1ccc(Cl)c([N+](=O)[O-])c1	none
CC(=O)c1sc(-c2ccccc2)cc1NS(=O)(=O)c1ccc(C)cc1	Cl transport mod 30 (no result: STAT3 activator, STAT3 blocker, STAT1 blocker, STAT1 activator)
C=CCNc1nc(NCc2ccccc2)c(C#N)c2c1CN(C)CC2	STAT3 activator 133
Cc1occc1C(=O)Nc1ccc2c(c1)OCCO2	STAT1 activator 131
CCNC(=O)COc1ccc(Br)cc1Cl	none
COc1ccc(NC(=O)C2CCCO2)cc1 (stereo unspecified)	none (no result: Cl transport mod)
CC(Oc1ccc(Cl)cc1Cl)c1nc(-c2ccc(NC(=O)c3ccccn3)cc2)no1 (stereo unspecified)	STAT1 activator 129
COc1ccc(NC(=O)Nc2nc3c(s2)CCCC3)cc1	STAT1 activator 148
O=C(O)c1ccc2oc(SCC(=O)N3CCCCC3)nc2c1	STAT1 activator 137
CC1CCN(S(=O)(=O)c2ccc3c(c2)oc(=O)n3CC(=O)N2CCc3ccccc3C2)CC1	none (no result: Cl transport mod)
OCc1cn(-c2ccccc2)nc1-c1ccco1	none
CCCCCCCCCCCC(=O)NC(C(=O)OCC)C(O)c1cccc([N+](=O)[O-])c1 (stereo unspecified)	none (no result: Cl transport mod)
CC[n+]1c(/C=C2/C=C(C)CC(C)C2)sc2ccccc21 (stereo unspecified)	none
Clc1ccc(-c2nnc(CCc3ccccc3)o2)c(Cl)c1	STAT1 activator 136.9
COc1ccc2nc3ccccc3nc2c1N	none (no result: STAT3 activator, STAT3 blocker, STAT1 blocker, STAT1 activator)
N/C(=N\OC(=O)COc1cc(Cl)c(Cl)cc1Cl)c1ccncc1	STAT1 activator 131.3
Cc1cccc(NC2=NC(=S)N(c3cccc(C(=O)O)c3)C23CCCCC3)c1	none
CCOc1cc(C(=O)N/N=C\c2cn(CC)nc2C)cc(OCC)c1OCC	none
CCOC(=O)c1ccc(S(=O)(=O)Nc2cc(C(=O)O)ccc2Cl)cc1	none
CCn1c(=S)[nH]c2nc3c(cc2c1=O)CCCC3	Cl transport mod 42
Nc1c(C(=O)Nc2nc3ccccc3s2)sc2nc(-c3cccs3)ccc12	STAT1 activator 140 (no result: HSV augment, Cl transport mod)
NC(=O)c1ccccc1N/C=C/C(=O)c1ccco1	STAT1 activator 134
CCOC(=O)c1[nH]c(C)c(C(=O)C(C)C)c1C	none
O=C(OCC1CC(c2ccccc2)=NO1)c1ccc(Cl)cc1 (stereo unspecified)	none (no result: Cl transport mod)
NNc1nc2ccc(F)cc2s1	STAT1 activator 149.9
COc1cc(NC(=O)Cc2c(C(=O)O)n(C)c3ccccc23)cc(OC)c1OC	none
COC(=O)c1sc(NC(=S)NC(=O)c2cccc(C)c2)nc1C	Cl transport mod 18
O=C(NCCc1ccccc1)c1nc2c(nnn2Cc2ccccc2Cl)c(=O)[nH]1	STAT3 activator 133
c1ccc(Cn2ncc3c(N4CCCCC4)ncnc32)cc1	Cl transport mod -4.1
COC(=O)c1cc2sccc2n1CC(=O)N(C)c1ccccc1	none
O=C(O)c1ccc(Nc2nc(-c3ccccc3)cs2)cc1	STAT1 activator 145 (no result: Cl transport mod)
CN(C)c1ccc(-c2nc3ccccn3c2/N=C/c2ccc(Br)cc2)cc1	STAT1 activator 134.2
COc1ccc(/C=N/NC(=O)c2cccc(COCC(F)(F)C(F)F)c2)cc1	none
C/C(=N\NC(=S)Nc1cccc(C)c1)c1ccccc1	HSV augment inconclusive, Cl transport mod 7.4
O=C(COc1ccccc1)NC(=S)N1CCc2ccccc21	Cl transport mod 56
COc1ccc(Nc2nc3ccc(OC)cc3s2)cc1	STAT1 activator 129.5
COc1ccc(-n2cc(-c3ccccc3)[nH]c2=S)cc1	Cl transport mod 18
CS(=O)(=O)CC(=O)Nc1ccc2nc3n(c(=O)c2c1)CCCCC3	none (no result: STAT3 activator, STAT3 blocker, STAT1 blocker, STAT1 activator)
COc1ccc(/C=N/N=C(\N)c2nonc2N)cc1OC	STAT1 activator 141
CC(=O)c1ccc(NC(=O)c2cc3nc4c(c(C(F)(F)F)n3n2)CCCC4)cc1	none (no result: HSV augment)
Cc1c(F)cccc1NS(=O)(=O)c1ccc2c(c1)c(=O)n(C)c(=O)n2C	none
Cc1ccc(C)c(NC(=O)CSc2nnc(-c3ccco3)o2)c1	none
CCCc1ccc(-c2ccc(F)c(N)c2)nc1	STAT3 blocker 97, STAT1 blocker 37 (no result: Cl transport mod)
COCCN1C(=O)c2ccccc2C(C(=O)Nc2ccc3c(c2)OCCO3)C1c1ccc(F)cc1 (stereo unspecified)	none
O=C(NCC(=O)N1CC(O)CC1C(=O)N1CC(O)CC1C(=O)OCc1ccccc1)OCc1ccccc1 (stereo unspecified)	none
CCC/C(=N/NC(=O)c1cccc(Cl)c1)c1ccccc1	Cl transport mod 12
CCCCCCCC[n+]1c(C)n(-c2ccccc2)c2ccc(NC(C)=O)cc21	none
COc1ccc(CCNC(=O)c2c(C)nc3ccccn23)cc1OC	none
COc1ccccc1OCC(=O)Nc1ccc(-c2nnc(-c3ccco3)o2)cc1	none (no result: Cl transport mod)
C(=C\c1nnc(-c2cccs2)o1)/c1ccccc1	STAT1 activator 143
O=C(CN1CCCC1)Nc1ccc(NC(=O)Nc2ccccc2)cc1	STAT1 activator 131
O=C(O)CSc1nnnn1-c1ccccc1	none
COCCNc1nc2sc3c(c2c(=O)n1Cc1ccco1)CCCCC3	STAT1 activator 129
CCCCOC(=O)Nc1ccc(OC)cc1S(=O)(=O)N1CCOCC1	Cl transport mod -3.3
COc1ccc2nc(NS(=O)(=O)c3ccc(NC(C)=O)cc3)sc2c1	none
O=C(N/N=C/C1CCCCC1)c1ccccn1	STAT1 activator 137
O=C(/C=C/c1ccc(S(=O)(=O)N2CCOCC2)cc1)NCc1ccc(Cl)cc1	none
Cc1c(/C(O)=C2/C(=O)C(=O)N(CCN3CCOCC3)C2c2ccccn2)cnn1-c1ccccc1 (stereo unspecified)	STAT3 blocker 88, STAT1 blocker 90
